High-throughput results from PubChem.
Only some compounds are listed: those with a hit (about 5.8% of all), similar ones and a draw of the others.
PLK1 kinase inh: blocks human PLK1 kinase activity. inhibition, % at 10 µM. AID 619. recombinant PLK1 kinase, TR-FRET peptide phosphorylation. P53350. hit rate 0.53% among 97,000;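 active = inhibition of 50% or more in the single-concentration screen; inactive = inhibition below 50%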
PTK2B oligo ant: antagonists of human Pyk2 oligomerization; Q293 cells, Pyk2 FERM NanoBiT luminescence; stronger effect = lower value; AID 1347419; hit rate 0.83% among 99,000; Q14289; z-score (the deposit names both 25 µM and 10 µM);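 active = Z-score of -3 or lower, scaled per plate to the spread of control and sample wells; inactive = z-score above -3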;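 also: negative z-score means lost luminescence so less FERM oligomerization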
HIV Rev-RRE inh: disrupts HIV-1 Rev binding to RRE RNA. Rev peptide-RRE RNA binding, FRET. P05866. inhibition, % at 8 µM. hit rate 0.79% among 97,000;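 active = inhibition above the screen-wide mean plus 3 SD, cut at about 35% in these data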
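System: Cy5-labelled duplex RRE RNA binding fluorescein-labelled HIV Rev peptide; Signal: fluorescein-to-Cy5 FRET, 480 nm excitation; Also added: labelled Rev peptide; Compound: one concentration, 8 µM nominal; Buffer or medium: HEPES pH 7.5 salt buffer with EDTA; Read-out: % inhibition of FRET ratio versus controls; Schedule: 5 min preincubation and 15 min binding, 25 °C.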
PLK1 PBD inh: inhibitors of human Plk1 polo box domain binding. P53350. Plk1 PBD phosphopeptide binding, fluorescence polarization. inhibition, %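 (tested at about 20 µM)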. hit rate 0.13% among 97,000. AID 693; in the data active = inhibition above about 34%, passing the limit was not always enough
FAK blocker: FAK (human) kinase inhibition. biochemical FAK kinase activity assay. Q05397. inhibition, %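 (tested at 7 µM)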. hit rate 0.84% among 97,000; in the data active = inhibition above about 19%
Cav32 inh: inhibitors of human Cav3.2 T-type calcium channel | AID 449739 | Cav3.2-expressing cells, Fluo-4 calcium fluorescence FDSS; stronger effect = lower value | hit rate 4% among 100,000 | B-score at 10 µM | O95180;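 active = single-dose well whose peak fluorescence ratio is a statistical outlier from its plate by either plate-standardised score or position-corrected B-score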
Target sequence (O95180 whole entry, looked up): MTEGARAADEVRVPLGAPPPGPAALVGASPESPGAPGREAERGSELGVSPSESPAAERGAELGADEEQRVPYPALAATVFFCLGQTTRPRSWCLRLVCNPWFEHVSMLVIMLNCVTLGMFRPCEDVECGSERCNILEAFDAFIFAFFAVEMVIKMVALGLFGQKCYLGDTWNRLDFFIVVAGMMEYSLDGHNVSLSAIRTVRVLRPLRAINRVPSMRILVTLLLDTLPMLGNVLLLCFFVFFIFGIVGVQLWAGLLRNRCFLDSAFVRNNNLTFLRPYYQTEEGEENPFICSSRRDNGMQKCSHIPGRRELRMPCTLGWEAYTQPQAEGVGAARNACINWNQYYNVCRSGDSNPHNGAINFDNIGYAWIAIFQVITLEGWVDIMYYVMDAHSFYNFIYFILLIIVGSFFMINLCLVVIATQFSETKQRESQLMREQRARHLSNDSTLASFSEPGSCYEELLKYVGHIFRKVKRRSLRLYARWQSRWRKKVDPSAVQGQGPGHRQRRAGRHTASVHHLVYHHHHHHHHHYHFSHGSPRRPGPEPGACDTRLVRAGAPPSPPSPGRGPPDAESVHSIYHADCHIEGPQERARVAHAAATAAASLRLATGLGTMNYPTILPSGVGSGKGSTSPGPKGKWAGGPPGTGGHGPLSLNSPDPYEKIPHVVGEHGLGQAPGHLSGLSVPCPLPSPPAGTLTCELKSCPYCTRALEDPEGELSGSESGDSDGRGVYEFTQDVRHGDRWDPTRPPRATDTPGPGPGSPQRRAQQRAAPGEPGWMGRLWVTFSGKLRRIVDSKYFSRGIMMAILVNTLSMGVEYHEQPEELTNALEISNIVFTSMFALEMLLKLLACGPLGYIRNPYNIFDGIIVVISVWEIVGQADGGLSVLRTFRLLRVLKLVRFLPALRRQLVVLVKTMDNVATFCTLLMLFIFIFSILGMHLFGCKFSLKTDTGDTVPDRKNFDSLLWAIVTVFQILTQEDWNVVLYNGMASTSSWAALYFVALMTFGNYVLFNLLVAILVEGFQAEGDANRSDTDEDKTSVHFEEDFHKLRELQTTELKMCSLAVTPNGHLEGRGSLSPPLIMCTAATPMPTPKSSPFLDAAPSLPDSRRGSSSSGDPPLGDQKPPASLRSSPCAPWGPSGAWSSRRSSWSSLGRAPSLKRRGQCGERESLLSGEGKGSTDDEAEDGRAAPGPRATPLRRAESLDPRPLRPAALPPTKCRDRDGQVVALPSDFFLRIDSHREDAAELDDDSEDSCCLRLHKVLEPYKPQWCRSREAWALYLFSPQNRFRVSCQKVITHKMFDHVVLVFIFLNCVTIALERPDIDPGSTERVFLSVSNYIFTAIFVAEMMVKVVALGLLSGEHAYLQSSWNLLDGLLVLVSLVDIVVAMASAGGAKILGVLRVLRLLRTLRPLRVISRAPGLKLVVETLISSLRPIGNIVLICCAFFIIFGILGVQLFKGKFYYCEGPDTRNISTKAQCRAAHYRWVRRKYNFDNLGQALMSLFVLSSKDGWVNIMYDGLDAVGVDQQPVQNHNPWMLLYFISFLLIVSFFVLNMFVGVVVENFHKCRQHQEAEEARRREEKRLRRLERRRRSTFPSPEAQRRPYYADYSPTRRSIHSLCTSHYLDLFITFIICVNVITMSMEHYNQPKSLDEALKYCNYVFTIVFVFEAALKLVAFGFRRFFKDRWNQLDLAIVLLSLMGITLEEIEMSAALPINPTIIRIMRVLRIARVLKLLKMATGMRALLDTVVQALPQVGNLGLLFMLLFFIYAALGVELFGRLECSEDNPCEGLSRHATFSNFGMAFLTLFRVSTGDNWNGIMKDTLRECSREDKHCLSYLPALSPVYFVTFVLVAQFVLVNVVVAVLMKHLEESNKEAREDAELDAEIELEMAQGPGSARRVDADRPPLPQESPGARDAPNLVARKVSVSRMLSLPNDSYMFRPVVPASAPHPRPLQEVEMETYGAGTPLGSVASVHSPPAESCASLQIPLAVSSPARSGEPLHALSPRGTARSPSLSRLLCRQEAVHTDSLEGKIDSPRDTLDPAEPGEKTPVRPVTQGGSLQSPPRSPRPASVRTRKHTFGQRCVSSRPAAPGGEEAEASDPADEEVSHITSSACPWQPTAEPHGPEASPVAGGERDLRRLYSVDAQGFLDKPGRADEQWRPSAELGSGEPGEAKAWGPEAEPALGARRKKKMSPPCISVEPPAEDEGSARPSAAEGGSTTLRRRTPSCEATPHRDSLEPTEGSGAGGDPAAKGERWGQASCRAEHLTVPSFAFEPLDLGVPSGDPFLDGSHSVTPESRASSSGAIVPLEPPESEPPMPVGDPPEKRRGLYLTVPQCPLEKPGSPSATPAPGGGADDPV
PLK1 inh conf: PLK1 (human) kinase inhibition, confirmed; inhibition, % at 10 µM; hit rate 20% among 210; recombinant PLK1 kinase, TR-FRET peptide phosphorylation; AID 744; shares compounds with PLK1 kinase inh;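 active = inhibition at or above 50% in each of two repeat confirmation tests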
Plk1 interf: Plk1 assay compound interference counter-screen hit. 210 tested, under 10 active. AID 756. Plk1 TR-FRET assay interference, compound added post-reaction. inhibition (interference), % at 10 µM. shares compounds with PLK1 kinase inh;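 active = both duplicate runs show 50% or greater inhibition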
Numbers stand for hits; 0 = inactive; - = not tested or not shown.

SMILES	PLK1 kinase inh	PTK2B oligo ant	HIV Rev-RRE inh	PLK1 PBD inh	FAK blocker	Cav32 inh	PLK1 inh conf	Plk1 interf
O=C(Nc1ccccc1)Nc1nccs1	93	0	0	0	0	0	0	0
O=C(Cn1nc(Cc2cccnc2)c2ccccc2c1=O)NCc1ccc2c(c1)OCO2	72	-	0	0	0	0	0	0
CCN1CCN(CC(=O)Nc2ccc3c(c2)OCO3)C(=O)C1=O	0	-	0	0	0	0	-	-
O=C(CSc1nc2ncc(Br)cc2[nH]1)Nc1ccc2c(c1)OCO2	70	0	0	0	0	-	0	0
Cc1[nH]n(-c2ccccc2)c(=O)c1C(C[N+](=O)[O-])c1ccc(Br)cc1 (stereo unspecified)	101	0	0	0	0	0	0	0
CCCCNCc1cc(Br)c(OCC(=O)N2CCOCC2)c(OC)c1	125	0	0	0	0	0	0	0
O=C(COC(=O)CNC(=O)c1ccccc1)Nc1nc(-c2ccccc2)cs1	-	0	-	-	-	-	-	-
CC(C)OC(=O)c1cccnc1SCC(=O)N(C)c1ccccc1	0	0	0	0	0	0	-	-
CCc1ccc(N(CC(=O)NC2CCCCC2)S(=O)(=O)c2c(C)noc2C)cc1	74	-	0	0	0	0	0	0
Cc1cc(=O)n2[nH]cc(C(=O)O)c2n1	0	0	0	0	0	0	-	-
COC(=O)c1ccc(CSc2nnc(-c3c[nH]c4ccccc34)n2C)o1	71	-	0	0	0	0	0	0
Cc1csc(NC(=O)c2c(-c3c(Cl)cccc3Cl)noc2C)n1	0	0	0	0	0	0	-	-
Cc1cc(C(=O)CN2C(=O)NC3(CCCc4ccccc43)C2=O)c(C)n1Cc1ccco1 (stereo unspecified)	0	-	0	0	0	0	-	-
CC(C)n1c(SCc2ccccc2F)nc2c1c(=O)n(C)c(=O)n2C	78	-	0	0	0	0	0	0
Fc1ccc(Br)cc1C1C=C(c2cccnc2)Nc2ncnn21 (stereo unspecified)	88	-	0	0	0	0	0	0
CCc1nnc(NC(=O)CSc2nnc(CNc3cccc(Cl)c3)n2CC)s1	0	0	0	0	0	0	-	-
COc1ccc(C(=O)N2CCOCC2)cc1Br	130	0	0	0	0	0	0	0
Cc1ccc(-n2c(Cn3nc(C(F)F)cc3C(F)F)n[nH]c2=S)cc1	0	0	0	0	0	0	-	-
O=S(=O)(Nc1ccc(Cc2ccncc2)cc1)c1cccs1	0	0	0	0	0	0	-	-
C=C(C)c1cccc(C(C)(C)NC(=O)N2CCN(c3ccccn3)CC2)c1	74	-	0	0	0	0	0	0
Cc1cc(C)cc(OCC(O)CN2C(=O)NC(C)(C)C2=O)c1 (stereo unspecified)	72	-	0	0	0	0	0	0
O=C(CCCn1c(=O)c2sccc2n(Cc2ccc(F)cc2)c1=O)NCc1ccco1	0	0	0	0	0	0	-	-
O=C(NC1CCCCC1)NC1(C(=O)NCCCN2CCOCC2)CCCCC1	0	0	0	0	0	0	-	-
COc1ccc(N2Nc3n[nH]c(N)c3N2)cc1	80	0	0	0	0	0	74	0
COc1cc2c(cc1NC(=O)C(C)N1CCN(S(=O)(=O)c3ccc(C)c(C)c3)CC1)oc1ccccc12 (stereo unspecified)	0	0	0	0	0	0	-	-
SMILES	PLK1 kinase inh	PTK2B oligo ant	HIV Rev-RRE inh	PLK1 PBD inh	FAK blocker	Cav32 inh	PLK1 inh conf	Plk1 interf
CCC(C)(C)NC(=O)C(c1ccco1)N(C(=O)CNC(=O)c1cccs1)c1cccnc1 (stereo unspecified)	109	0	0	0	0	0	0	0
CC1CCN(CC(C)OC(=O)c2ccc3c(c2)OCCO3)CC1 (stereo unspecified)	70	-	0	0	0	0	0	0
COCCn1c(SCC(N)=O)nnc1-c1c[nH]c2ccccc12	71	-	0	0	0	0	0	0
CCOC(=O)C1CCCN(C(=S)Nc2ccc(C)cc2C)C1 (stereo unspecified)	0	0	0	0	0	0	-	-
CC1(C)N=C(c2ccc(Cl)cc2)C(=O)N1	0	0	0	0	0	0	-	-
CCc1ccccc1N1CC23C=CC(O2)C(C(=O)OCC(C)C)C3C1=O (stereo unspecified)	72	-	0	0	0	0	0	0
CCOc1ccc(N2Nc3n[nH]c(N)c3N2)cc1	78	0	0	0	0	0	68	0
c1ccc(-c2noc(CN3CCN(c4ccccc4)CC3)n2)cc1	73	-	0	0	0	0	0	0
N#CCC(=O)Nc1sc2c(c1C(N)=O)CCCC2	70	-	0	0	0	0	0	0
COc1ccccc1NC(=O)c1sc2ncn(Cc3ccccc3C)c(=O)c2c1C	0	0	0	0	0	0	-	-
COc1ccc(S(=O)(=O)N2CCCCCC2)cc1N(C)S(=O)(=O)c1ccc(C)cc1	-	0	-	-	-	-	-	-
CCSc1nnc(NC(=O)CSc2nnc(-c3c[nH]c4ccccc34)n2C)s1	76	-	0	0	0	0	0	0
O=C(CN1C(=O)c2ccccc2C1=O)OCN1C(=O)c2ccccc2C1=O	0	-	0	0	0	-	-	-
Cc1nnc(NC(=O)CSc2nnc(Cc3ccccc3)n2-c2ccccc2)s1	0	0	0	0	0	0	-	-
COc1cc(Cl)c(S(=O)(=O)NCc2ccccn2)cc1Cl	0	0	0	0	0	0	-	-
COC(=O)c1sc2nc(CSc3nc4ccc(C)cc4[nH]3)[nH]c(=O)c2c1C	71	0	0	0	0	0	0	0
CCOc1cc(CNCc2ccncc2)cc(Br)c1OCc1ccc(F)cc1	0	0	0	0	0	0	-	-
Cn1c(=O)[nH]c(=O)c2c1nc(N1CCCCC1)n2CCCSc1nc2ccccc2s1	0	0	0	0	0	0	-	-
CCOC(=O)C1=C(O)/C(=C/c2ccc(-c3ccccc3C(=O)O)o2)SC1=Nc1ccc(C)cc1	0	-	-	-	-	-	-	-
C=CCc1cc(C)ccc1OCCn1ccnc1	86	0	0	0	0	0	0	0
CCN(C(N)=S)c1ccccc1	0	0	0	0	0	0	-	-
CC(Sc1nnc(N)s1)c1ccccc1Cl (stereo unspecified)	0	-	0	0	0	0	-	-
COc1ccccc1NC(=S)N(Cc1ccco1)Cc1cc2cc(C)c(C)cc2[nH]c1=O	-	0	-	-	-	-	-	-
O=C(Cn1cccc1)N1CCc2ccccc21	0	0	0	0	0	0	-	-
CCOC(=O)C1=C(N)OC2=C(C(=O)CC(C)(C)C2)C1c1ccoc1 (stereo unspecified)	0	0	0	0	0	0	-	-
CC1(C)CC(=O)c2sc(NC(=O)C3CC3)nc2C1	75	-	0	0	0	-	0	0
Cc1nnc2sc(SCC(=O)Nc3nccs3)nn2c1=O	-	0	-	-	-	-	-	-
CCN1CCN(CC(=O)Nc2ccc3c(c2)OCCO3)C(=O)C1=O	73	-	0	0	0	0	0	0
CCOc1ccc(S(=O)(=O)N2CCN(c3ccc(C)cc3C)CC2)cc1	0	-	0	0	0	0	-	-
